Data set [1] in a line: Intrinsic clearance in human liver microsomes assessed per mg protein by LC-MS/MS analysis. In kind it is ADME, Microsome. (In general: Microsomes from liver hold many membrane-bound enzymes, among them those of drug oxidation.)
Data set [2] is described as follows: Cmax in Balb/c mouse at 10 mg/kg, ip measured after 1 hr by LC-MS/MS analysis. The data set is classed as ADME, organism-based. Details: route intraperitoneal, dose 10 mg/kg, time 1 hrs. Particulars: in vivo. The essentials:
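BALB/c mice (n=3) received a single 10 mg/kg intraperitoneal dose. Retro-orbital blood samples were taken at 0.083, 0.25, 0.5, 1, 2, 4, 8 and 24 h post-dose, and plasma levels were quantified by LC-MS-MS. Cmax is the mean of the three animals, read from the plasma concentration–time profile.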

Data set [3] can be described thus: Half life in mouse liver microsomes. The data set is classed as ADME, Microsome.
The nature of data set [4]: Intrinsic clearance in rat hepatocytes assessed per million cells by LC-MS/MS analysis. The data set is classed as ADME, cell-based, Hepatocyte.
Data set [5] in a line: Half life in mouse plasma. The data set is classed as ADME, cell-free.
Data set [6] is described as follows: Tmax in Balb/c mouse at 10 mg/kg, ip by LC-MS/MS analysis. Conditions: in vivo. The data set is classed as ADME, organism-based. The essentials: (§1)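 BALB/c mice, n=3, single 10 mg/kg intraperitoneal dose. Blood (50 μL) taken by retro-orbital bleed at 0.083, 0.25, 0.5, 1, 2, 4, 8 and 24 h post-dose. Plasma levels measured by LC-MS-MS. Brain and plasma levels from sparse sampling at 0.5 and 4 h; LLOQ 9.77 ng/mL.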

The nature of data set [7]: Drug level in Balb/c mouse brain at 10 mg/kg, ip measured after 0.5 hrs by LC-MS/MS analysis. The data set is classed as ADME, organism-based. Particulars: in vivo, BLD = below limit of detection. A digest of the protocol: as §1
Data set [8] is described as follows: Permeability in human Caco2 cells. Conditions: caco-2. The data set is classed as ADME, cell-based.

A value given as a limit tells only on which side of the number the result lay.

In data set [1], `Cn1cc(-c2cnc3[nH]cc(-c4cccc(C#N)c4)c3c2)cn1` yielded a CLint of 190 µL/min/mg.

Take `Cn1cc(-c2cnc3[nH]cc(-c4cccc(F)c4)c3c2)cn1`: the CLint in data set [1] turned out to be 110 µL/min/mg.

As to `N#Cc1cccc(-c2c[nH]c3ncc(N4CCCCC4)cc23)c1`, the CLint in data set [1] was 300 µL/min/mg.

For the molecule `Cn1cc(-c2cnc3[nH]cc(-c4ccc5[nH]ccc5c4)c3c2)cn1`, the CLint in data set [1] was 300 µL/min/mg.

`Cn1cc(-c2cnc3[nH]cc(C4CCN(C(=O)OC(C)(C)C)C4)c3c2)cn1` (configuration not stated) gave a CLint in data set [1] of 180 µL/min/mg.

The molecule `Cc1ccc(S(=O)(=O)n2cc(-c3cccc(C#N)c3)c3cc(-c4cnn(C)c4)cnc32)cc1` displayed a CLint in data set [1] of 15 µL/min/mg.

Consider `Cn1cc(-c2cnc3[nH]cc(-c4cncc(C#N)c4)c3c2)cn1`, for which the CLint in data set [1] turned out to be 150 µL/min/mg.

Consider `N#Cc1cccc(-c2c[nH]c3ncc(-c4cn[nH]c4)cc23)c1`, for which, in data set [1], the CLint worked out at 290 µL/min/mg.

In the case of `Cn1cc(-c2ccc3[nH]cc(-c4cccc(C#N)c4)c3c2)cn1`, the CLint in data set [1] came to 190 µL/min/mg.

Consider `COc1cccc(-c2c[nH]c3ncc(-c4cnn(C)c4)cc23)c1`, for which the CLint in data set [1] was > 300 µL/min/mg.

Consider `Cn1cc(-c2cnc3[nH]cc(C4CCCNC4)c3c2)cn1` (configuration not stated), for which, in data set [1], the CLint was < 3 µL/min/mg.

Molecule `Cn1cc(-c2cnc3[nH]cc(-c4ccc(F)c(C#N)c4)c3c2)cn1` gave a CLint in data set [1] of 64 µL/min/mg.

`Cc1nn(C)c(C)c1-c1cnc2[nH]cc(-c3cccc(C#N)c3)c2c1` registered a CLint in data set [1] of 300 µL/min/mg.

The molecule `Cn1cc(-c2cnc3[nH]cc(-c4cc(F)cc(C#N)c4)c3c2)cn1` returned a CLint in data set [1] of 91 µL/min/mg.

For the molecule `Cn1cc(-c2cnc3[nH]cc(-c4ccc5nonc5c4)c3c2)cn1`, in data set [1], the CLint turned out to be 88 µL/min/mg.

Regarding `Cn1cc(-c2cnc3[nH]cc(C4CCNC4)c3c2)cn1` (configuration not stated), the CLint in data set [1] is < 3 µL/min/mg.

`CN1CCC(n2cc(-c3cnc4[nH]cc(-c5cccc(C#N)c5)c4c3)cn2)CC1`: the CLint in data set [1] came out at 17 µL/min/mg.

In the case of `Cn1cc(-c2cnc3[nH]cc(-c4ccc(C(=O)O)cc4)c3c2)cn1`, in data set [1], the CLint was < 3 µL/min/mg.

For the molecule `CC(C)(C)OC(=O)N1CCN(c2cnc3[nH]cc(-c4cccc(C#N)c4)c3c2)CC1`, the CLint in data set [1] amounted to 94 µL/min/mg.

For `CS(=O)(=O)c1ccc(-c2cnc3[nH]cc(-c4cccc(C#N)c4)c3c2)cc1`, the CLint in data set [1] worked out at 30 µL/min/mg.

In the case of `CN1CCCN(c2cnc3[nH]cc(-c4cccc(C#N)c4)c3c2)CC1`, the CLint in data set [1] was determined as 82 µL/min/mg.

For the molecule `Cn1cc(-c2cnc3[nH]cc(-c4ccc(F)c(F)c4)c3c2)cn1`, the CLint in data set [1] was found to be 90 µL/min/mg.

`Cn1cc(-c2cnc3[nH]cc(-c4ccc(F)cc4)c3c2)cn1` showed a CLint in data set [1] of 130 µL/min/mg.

In data set [1], `CC(C)(C)OC(=O)N1CCC(n2cc(-c3cnc4[nH]cc(-c5cccc(C#N)c5)c4c3)cn2)CC1` returned a CLint of 91 µL/min/mg.

Turning to `Cc1ccc(-c2c[nH]c3ncc(-c4cnn(C)c4)cc23)cc1`, in data set [1], the CLint was 130 µL/min/mg.

Take `N#Cc1cccc(-c2c[nH]c3ncc(-c4cnn(C5CCOCC5)c4)cc23)c1`: the CLint in data set [1] amounted to 46 µL/min/mg.

In data set [1], `Cn1cc(-c2cnc3[nH]cc(-c4ccc(Cl)c(Cl)c4)c3c2)cn1` registered a CLint of 51 µL/min/mg.

In data set [1], `Cn1cc(-c2cnc3[nH]cc(-c4ccccc4)c3c2)cn1` showed a CLint of 200 µL/min/mg.

As to `Cn1cc(-c2c[nH]c3ncc(-c4cccc(C#N)c4)cc23)cn1`, the CLint in data set [1] is 300 µL/min/mg.

Take `Cn1cc(-c2cnc3[nH]cc(-c4ccnc(C#N)c4)c3c2)cn1`: the CLint in data set [1] was found to be 190 µL/min/mg.

For `Cn1cc(-c2cnc3[nH]cc(-c4ccc(O)cc4)c3c2)cn1`, the CLint in data set [1] was 50 µL/min/mg.

In turn, `CS(=O)(=O)c1ccc(Nc2cnc3[nH]cc(-c4cccc(C#N)c4)c3c2)cc1` gave a CLint in data set [1] of 33 µL/min/mg.

`Cn1cc(-c2cnc3occ(-c4cccc(C#N)c4)c3c2)cn1` gave a CLint in data set [1] of 130 µL/min/mg.

In data set [1], `Cn1cc(-c2cnc3[nH]cc(-c4ccccc4C#N)c3c2)cn1` gave a CLint of 200 µL/min/mg.

On to `N#Cc1cccc(-c2c[nH]c3ncc(-c4cncnc4)cc23)c1`, for which the CLint in data set [1] was found to be 31 µL/min/mg.

Turning to `Cn1cc(-c2cnc3[nH]cc(-c4cccc([N+](=O)[O-])c4)c3c2)cn1`, in data set [1], the CLint was determined as 14 µL/min/mg.

Take `Cn1cc(-c2cnc3[nH]cc(-c4cccnc4)c3c2)cn1`: the CLint in data set [1] came to 90 µL/min/mg.

In data set [1], `N#Cc1cccc(-c2c[nH]c3ncc(-c4ccncc4)cc23)c1` returned a CLint of 160 µL/min/mg.

In the case of `Cn1cc(-c2cnc3[nH]ccc3c2)cn1`, in data set [1], the CLint was > 300 µL/min/mg.

In data set [1], `Cn1cc(-c2cnc3[nH]cc(-c4ccc(C#N)cc4)c3c2)cn1` gave a CLint of 51 µL/min/mg.

Molecule `CN1CCN(c2cnc3[nH]cc(-c4cccc(C#N)c4)c3c2)CC1` displayed a CLint in data set [1] of 44 µL/min/mg.

In turn, `Cc1c(-c2cnn(C)c2)cnc2[nH]cc(-c3cccc(C#N)c3)c12` showed a CLint in data set [1] of 210 µL/min/mg.

In turn, `Cn1cc(-c2cnc3[nH]cc(C4CCNCC4)c3c2)cn1` showed a CLint in data set [1] of 3 µL/min/mg.

`Cc1nn(C)cc1-c1cnc2[nH]cc(-c3cccc(C#N)c3)c2c1` showed a CLint in data set [1] of 250 µL/min/mg.

In turn, `N#Cc1cccc(-c2n[nH]c3ncc(-c4cnn(C5CCOCC5)c4)cc23)c1` had a CLint in data set [1] of 42 µL/min/mg.

`Cn1cc(-c2cnc3[nH]cc(-c4ccc(Cl)cc4)c3c2)cn1` came in with a CLint in data set [1] of 57 µL/min/mg.

In turn, `c1cc(-c2c[nH]c3ncc(-c4cnn(C5CCOCC5)c4)cc23)ccn1` gave a CLint in data set [1] of 29 µL/min/mg.

For `Cn1cc(-c2cnc3[nH]cc(-c4ccc(C(N)=O)cc4)c3c2)cn1`, the CLint in data set [1] came out at 14 µL/min/mg.

`CS(=O)(=O)N1CCN(c2cnc3[nH]cc(-c4cccc(C#N)c4)c3c2)CC1`: the CLint in data set [1] amounted to 32 µL/min/mg.

With `Cn1cc(-c2cnc3[nH]cc(C4CCN(C(=O)OC(C)(C)C)CC4)c3c2)cn1`, the CLint in data set [1] was 300 µL/min/mg.

In data set [1], `Cn1cc(Nc2cnc3[nH]cc(-c4cccc(C#N)c4)c3c2)cn1` registered a CLint of 15 µL/min/mg.

As to `Cn1cc(-c2cnc3[nH]cc(-c4ccncc4)c3c2)cn1`, in data set [1], the CLint amounted to 39 µL/min/mg.

Turning to `N#Cc1cccc(-c2c[nH]c3ncc(N4CCCC4)cc23)c1`, the CLint in data set [1] came to 50 µL/min/mg.

In data set [1], `Cn1cc(-c2cnc3[nH]cc(-c4ccccc4F)c3c2)cn1` had a CLint of 150 µL/min/mg.

In the case of `c1nc2[nH]cc(C3CCCNC3)c2cc1-c1cnn(C2CCOCC2)c1` (configuration not stated), the CLint in data set [1] was < 3 µL/min/mg.

`Cn1cc(-c2cnc3[nH]cc(-c4cccc(N)c4)c3c2)cn1`: the CLint in data set [1] came out at 290 µL/min/mg.

Turning to `Cn1cc(-c2cnc3[nH]cc(C4CCCN(C(=O)OC(C)(C)C)C4)c3c2)cn1` (configuration not stated), the CLint in data set [1] is > 300 µL/min/mg.

In the case of `Cn1cc(-c2cnc3c(c2)c(-c2cccc(C#N)c2)cn3C)cn1`, the CLint in data set [1] was determined as 180 µL/min/mg.

With `COc1ccc(-c2c[nH]c3ncc(-c4cnn(C)c4)cc23)cc1`, the CLint in data set [1] amounted to 180 µL/min/mg.

Broadly, the Cmax is the peak of the concentration-time curve. What is called Tmax is the time at which the peak concentration occurs. In turn, `N#Cc1cccc(-c2c[nH]c3ncc(-c4cnn(C5CCNCC5)c4)cc23)c1` yielded a Cmax in data set [2] of 4413.3 ng/mL. In addition, the values for the t1/2 in data set [3] and in data set [5] were 0.567 h and > 2 h, respectively. For the same molecule, the CLint in data set [1] was < 3 µL/min/mg. In data set [4], this molecule yielded a CLH of 19 µL/min. Further, the Tmax in data set [6] stood at 1 h. In addition, in data set [7], the Drug uptake entry is “Bld”. Moreover, the permeability result in data set [8] was “Permeable”.

Values taken from ChEMBL document CHEMBL5034006, “Lead Optimization of 3,5-Disubstituted-7-Azaindoles for the Treatment of Human African Trypanosomiasis” (J Med Chem, 2021).
